Measured values collected from several papers.
Each line is one published result; the experiments were not run side by side.

With CC(C)C[C@H](NC(=O)[C@H](Cc1ccccc1)NC(=O)c1cnccn1)B(O)O the IC50 was 0.014 µM (DLD-1; cell growth or viability, ATP luminescence).
CC#CC(=O)N1CC[C@@H](n2cc(-c3ccc(Oc4c(F)cccc4F)cc3)c3c(N)n[nH]c(=O)c32)C1 gave a GI50 of 6.96 µM (Z-138; cell growth or viability, ATP luminescence; 72 h).
For COc1cc(Nc2nccc(-c3cnn4nc(OC)ccc34)n2)cc(C(F)(F)F)c1, the IC50 was 0.25 µM (SK-N-FI; cell growth or viability, ATP luminescence).
For Cc1ccc(CN2C[C@H]3CC[C@@H]4[C@]5(C)COC(C)(C)O[C@@H]5CC[C@@]4(C)[C@@H]3C[C@@H]2C2=CCOC2=O)cc1, the inhibition was 98.8% (unidentified human coronavirus; cytopathic effect; MRC5; 25 µM, 72 h).
For COC(=O)N[C@H](C(=O)N1CCC[C@H]1c1ncc(-c2ccc(-c3ccc(-c4cnc([C@@H]5CCCN5C(=O)[C@@H](NC(=O)OC)C(C)C)[nH]4)cc3)cc2)[nH]1)C(C)C, the EC50 was 2e-05 µM (Hepatitis C virus; viral replication, inhibitor; Huh-7, GETYPE2A; replicon).
C[C@]1(CO)[C@H]2CC[C@@H]3CN(Cc4ccccc4)[C@@H](C4=CCOC4=O)C[C@H]3[C@]2(C)CC[C@H]1O has an inhibition of 34.9% (unidentified human coronavirus; cytopathic effect; MRC5; 25 µM, 72 h).
With CCOC(=O)N[C@H](CC(C)C)C(=O)N1CCC[C@H]1C(=O)Nc1cccc(C#CC#Cc2cccc(NC(=O)[C@@H]3CCCN3C(=O)[C@@H](CC(C)C)NC(=O)OCC)c2)c1 the EC50 was over 10 µM (Hepatitis C virus; viral replication, inhibitor, luciferase; GETYPE3A; replicon).
CC(=O)OC[C@@]1(C)[C@H]2CC[C@@H]3CN(Cc4ccc(C(C)(C)C)cc4)[C@@H](C4=CCOC4=O)C[C@H]3[C@]2(C)CC[C@H]1OC(C)=O has an inhibition of 94.1% (unidentified human coronavirus; cytopathic effect; MRC5; 25 µM, 72 h).
C=CC(=O)N1CCC[C@@H](n2nc(-c3ccc(Oc4ccccc4)cc3)c3c(N)ncnc32)C1 gave a GI50 of 10.3 µM (Granta-519; cell growth or viability, ATP luminescence; 72 h).
CC(C)C[C@H](NC(=O)OCc1ccccc1)C(=O)N1CCC[C@H]1C(=O)Nc1ccc(C#CC#Cc2ccc(NC(=O)[C@@H]3CCCN3C(=O)[C@H](CC(C)C)NC(=O)OCc3ccccc3)cc2)cc1 has an EC50 of over 10 µM (Hepatitis C virus; viral replication, inhibitor, luciferase; Huh-5-2, GETYPE1B; 72 h, replicon).
